Screening results from PubChem BioAssay.
Sampled rows, rich in hits. Any-hit rate of the full collection: about 2.6%.
XiGFP reactiv: reactivates the inactive X chromosome in mouse fibroblasts; actives 0.055% (n = 360,000); activation, % at 7.58 µM; XiGFP mouse fibroblasts, % GFP-positive cells imaging, 3 d; cells co-treated with 5-aza-dC sensitizer; scaled so ellipticine positive control = 100%;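 active means mean normalized replicate activation at least 10% and every replicate at or above 10%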;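 further: 0% = median of on-plate neutral control wells and 100% = ellipticine 6 µM median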
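Schedule: 3 d treatment, 15 min room-temperature fixation; system: 68-5-11 XiGFP fibroblast line; buffer or medium: DMEM plus 5-aza-dC sensitizer; control set: ellipticine 6 µM positive control; compound: one concentration, pinned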
dFosB act: activators of mouse delta FosB homodimer; P13346; actives 0.99% (n = 340,000); purified delta FosB, TAMRA-CDK5 oligo fluorescence polarization; percent of positive-control signal above neutral wells; activation, % at 25 µM;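 active means mean activation above about 17%, with every replicate also reaching it, limit read from the data, passing the limit was not always enough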
Target sequence (P13346 whole entry, looked up): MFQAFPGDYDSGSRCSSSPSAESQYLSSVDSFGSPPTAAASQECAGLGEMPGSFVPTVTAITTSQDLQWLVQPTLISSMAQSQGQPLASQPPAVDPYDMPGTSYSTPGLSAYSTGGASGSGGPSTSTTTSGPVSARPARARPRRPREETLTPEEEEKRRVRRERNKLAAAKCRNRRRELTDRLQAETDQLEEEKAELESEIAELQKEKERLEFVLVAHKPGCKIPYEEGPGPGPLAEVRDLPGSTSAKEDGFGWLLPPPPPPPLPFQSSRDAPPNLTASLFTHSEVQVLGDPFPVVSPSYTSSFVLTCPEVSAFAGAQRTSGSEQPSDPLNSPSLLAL
rRNA inh HTS: selective bacterial rRNA inhibition in E. coli | AID 720706 | GFP signal change (wild-type ribosome), % (test concentration not listed) | actives 1.6% (n = 350,000) | E. coli WT GFP vs humanized-ribosome RFP mutants, fluorescence, 24 h; stronger effect = lower value; DMSO median 0, no signal -100;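 active means significant combined selectivity score with lowered wild-type GFP, culture density cut under 30%, mutant RFP and density less affected; inactive means any of these conditions unmet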
SR-BI DiI inh: inhibitors of mouse SR-BI mediated HDL lipid uptake. actives 0.96% (n = 320,000). AID 488896. inhibition, % at 12.5 µM. ldlA[mSR-BI] CHO cells, DiI-HDL uptake fluorescence, 3 h;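 active means mean replicate inhibition of at least 70% and a set share of replicates each scoring 70 or more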;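 further: 0% = median of neutral control wells and 100% = median of positive control wells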
PvdQ acylase: P. aeruginosa PvdQ acylase inhibition; purified PvdQ acylase, fluorescence plate reader; inhibition, % at 10 µM; actives 0.063% (n = 340,000); in the data active means inhibition above about 30%, passing the limit was not always enough;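 further: 0% = vehicle neutral wells and 100% = reference inhibitor wells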
SR-BI DiI-HDL act: SR-BI HDL lipid transfer activation; actives 0.096% (n = 320,000); CHO ldlA[mSR-BI] cells, DiI-HDL uptake fluorescence, 3 h; 100 = double the neutral-control signal; activation, % at 12.5 µM;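 active means mean replicate activation of at least 60% and every replicate at or above 60%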;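 further: 0% = median plate neutral-control signal and 100% = twice that signal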
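system = CHO ldlA[mSR-BI] cells, LDL receptor-null, SR-BI overexpressing | medium = Ham's F12 with 0.5% BSA, HEPES 25 mM, pH 7.4 | probe or stimulus = DiI-HDL 10 µg/mL | compound dosing = single-point compound dose | incubation = compound exposure 3 h, 37 °C | technique = DiI fluorescence, bottom read | read-out = cell-associated DiI fluorescence as measure of HDL uptake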
Active calls of the source: *; i = inactive; ? = inconclusive; . = no result given.

SMILES	XiGFP reactiv	dFosB act	rRNA inh HTS	SR-BI DiI inh	PvdQ acylase	SR-BI DiI-HDL act
O=C1c2cc(Cl)ccc2OC2(CCNCC2)C12CC(c1ccccc1)=NO2 (stereo unspecified)	0	-14	-15	-1	-10	1
O=C1c2cccc3cccc(c23)C(=O)N1c1ccccc1Cl	0	-10	-32*	-224	-18	?
CN1[C@@H]2Cn3c(ccc(-c4cccc(F)c4)c3=O)[C@H]1[C@@H](C(=O)N1CCOCC1)[C@@H]2CO	0	.	1	.	.	.
COc1ccc(NC(=O)c2cc(C3CC3)nc3c2cnn3C(C)C)cc1OC	0	-2	-19	74*	0	-74
CC(C)Cc1nc(SCC(=O)NCc2ccccc2)n[nH]1	.	4	.	-59	-12	59
COc1ccc(OC)c(Nc2nc(-c3sc(C)nc3C)cs2)c1	.	-13	.	64	-15	-64
CCN1CCCC1CNC(=O)Cn1nc(C)n2c(cc3cc(C)ccc32)c1=O (stereo unspecified)	0	-2	4	32	-4	-32
O=C(NCc1ccccc1CN1CCCC1)c1ccc(OCc2cscn2)cc1	0	-7	21	-3	-9	.
COc1ccc(-c2cn(CC[C@@H]3CC[C@@H](NC(=O)c4cnccn4)[C@@H](CO)O3)nn2)cc1	0	.	-3	.	.	.
Cc1ccccc1CSc1nc2ccccc2c(=O)[nH]1	0	-3	.	-17	23	17
CC(C)CN1CC(=O)N2C(c3ccccc3)c3[nH]c4ccccc4c3C[C@H]2C1=O (stereo partly specified)	0	-14	-9	78*	-13	-78
COCCNC(=O)c1nn2c(C(F)(F)F)cc(-c3ccccc3)nc2c1Br	0	.	16	.	.	.
CC(C)c1nnc(NC(=O)C2CCN(C(=O)Nc3ccc(Cl)cc3)CC2)s1	.	-7	-23*	61	8	-61
Brc1ccc(/C=N/Nc2ccc3ccccc3n2)cc1	.	-6	.	-6	23	6
N/C(=N\OC(=O)Cc1ccc(Cl)cc1)c1cccnc1	.	-2	-11	-7	-9	7
COc1cc(CO)cc(Br)c1OCC(=O)Nc1cccc2ccccc12	0	-7	-24*	-3	-12	3
O=C(COC(=O)Cc1cccs1)Nc1cccc(S(=O)(=O)N2CCOCC2)c1	0	-14	11	-22	-13	22
CC(=O)Nc1ccc(S(=O)(=O)N2CCN(C(=O)C(=O)c3cccc(C(F)(F)F)c3)CC2)cc1	0	.	-13*	.	.	.
CO[C@@H]1CN(C)C(=O)c2ccc(NC(C)=O)cc2OC[C@H](C)N(CC2CC2)C[C@@H]1C	0	.	2	.	.	.
CCOC(=O)N1CCC(N(CCOC)C(=S)Nc2cccc(SC)c2)CC1	0	-7	-23*	?	7	-78
Cc1sc2ncnc(N3CCCCC3)c2c1C	.	-3	-49	26	-8	-26
COc1cc2ccccc2cc1C(=O)N(CCN(C)C)c1nc2c(OC)ccc(OC)c2s1	0	?	-4	20	-11	-20
CCN(CC)c1ccc(/C=N/NC(=O)c2ccc(Br)o2)cc1	0	-5	-23*	38	-6	-38
CCN(CC)CCCNc1nc2ccccc2c2nc(-c3ccncc3)nn12	0	67*	-6	10	-12	-10
CCCN1CCN(S(=O)(=O)c2ccc(OC)c(Br)c2)CC1	.	-4	.	-19	7	19
SMILES	XiGFP reactiv	dFosB act	rRNA inh HTS	SR-BI DiI inh	PvdQ acylase	SR-BI DiI-HDL act
Cn1cnc(CCNC(=O)C[C@@H]2CC[C@@H]3[C@H](COC[C@@H](O)CN3C(=O)Nc3ccc(Cl)cc3)O2)c1	0	.	-34	.	.	.
O=C1C=CC(c2c[nH]c3ccccc23)CC1 (stereo unspecified)	0	.	-14*	.	.	.
O=C(CCc1nc2ccccc2c(=O)[nH]1)Nc1ccc(Cl)c(Cl)c1	0	8	-9	-12	8	12
CCOC(=O)N1CCN(c2nc3ccccc3n3cnnc23)CC1	.	-3	-17*	.	5	.
Cn1nc(-c2ccc(Cl)cc2)c2cc(C(=O)NCCCN3CCCC3)sc21	0	-36	7	76*	5	-76
CCOc1ccc(CN(C)c2nc(-c3cccnc3)nc3ccccc23)cc1OC	0	-21	-47	.	22	.
COc1ccc(-c2cccc(C(=O)Nc3ccc(OC)c(OC)c3)c2)cc1	.	-3	.	65	8	-65
COC(=O)CSc1nc2c(c(=O)n(C)c(=O)n2C)n1CCC(C)C	.	-2	.	-3	-3	3
COC(=O)C1=C(C)NC(C)=C(C(=O)OC)C1C(=O)OCC(=O)N1c2ccccc2CC1C (stereo unspecified)	0	-5	-12*	-13	-14	13
CCOc1ccc(OCC)c(NC(=O)C2CCCN(S(=O)(=O)c3cnc[nH]3)C2)c1 (stereo unspecified)	0	3	5	3	-5	-3
C[C@H]1CN([C@@H](C)CO)C(=O)c2cc(-c3cccnc3)cnc2O[C@@H]1CN(C)C	-1	.	4	.	.	.
COc1ccc(S(=O)(=O)Nc2ccc3c(c2)C(=O)N([C@@H](C)CO)C[C@@H](C)[C@H](CN(C)Cc2ccccc2)OCCCC[C@@H](C)O3)cc1	0	.	-1	.	.	.
COc1ccc(OC)c2sc(N(CCN(C)C)C(=O)c3ccc4ccccc4c3)nc12	0	30*	-8	-12	-15	12
COCCCN(C(C)=O)c1nc(-c2ccc(OC)cc2)cs1	.	-8	.	78*	-5	-78
N#C[C@H]1[C@H](c2ccc(C#CC3CC3)cc2)[C@@H](CO)N1C(=O)c1cccc(F)c1	0	.	2	.	.	.
COC(=O)c1ccccc1N=Nc1c(N)n[nH]c1N	0	-4	7	-2	-4	2
O=C(CN1c2ccccc2Sc2ccccc21)NNC(=S)Nc1ccc(Cl)cc1Cl	.	-3	.	76*	-21	-76
CCN1CCCC1CNC(=O)c1ccc2c(c1)NC(=O)/C(=C\c1ccc(OC)c(OC)c1)S2 (stereo unspecified)	0	44*	-1	36	12	-36
O=[N+]([O-])c1ccc(/C=N/Nc2nc(N3CCOCC3)nc(N3CCOCC3)n2)cc1	.	4	.	14	1	-14
Cc1nnn(C23C[C@@H]4C[C@@H](CC(C(=O)N5CCN(c6ccccc6)CC5)(C4)C2)C3)n1	0	-1	-31*	-11	-15	11
Nc1nc(SCC(=O)c2ccc(Br)s2)n[nH]1	0	-7	9	i	-4	641*
